Published values from different studies.
Protocols differ between the studies behind these lines. pIC50: −log10 of the molar value.
HTR2A: 5-hydroxytryptamine receptor 2A (HTR2A, Homo sapiens, UniProt P28223)
PFF0160c: Dihydroorotate dehydrogenase (quinone), mitochondrial (PFF0160c, Plasmodium falciparum, UniProt Q08210)

With `COC(=O)c1cc(N(C)C(=O)c2ccn3ncc(-c4ccc(C(=O)O)cc4)c3c2)ccc1Cl` the pIC50 was < 4.52 (Serine/threonine-protein kinase WNK1 (WNK1, Homo sapiens, UniProt Q9H4A3); enzyme activity; inhibitor).
With `CC(C)N(CCc1c[nH]c2cccc(OC(=O)CCCC(=O)O)c12)C(C)C` the pIC50 was 5.24 (HTR2A; ligand displacement; radioligand).
The pIC50 of `Cn1nccc1[C@]1(CNC(=O)c2ccc(F)c(F)c2-c2ccc(C(F)(F)F)cc2)NC(=O)NC1=O` is reported as < 4.00 (Mucosa-associated lymphoid tissue lymphoma translocation protein 1 (MALT1, Homo sapiens, UniProt Q9UDY8); enzyme activity; inhibitor).
With `Cn1nc2c(=O)n(C3CC3)ccc2c1[C@](O)(c1ccc(C(F)(F)F)c(C#N)c1)C1CC1` the pIC50 was 7.70 (PFF0160c; enzyme activity; inhibitor).
`Oc1ccc(C2=CCN(CC3CC34CC4)CC2)cc1` (stereo not shown) has a pIC50 of 5.21 (HTR2A; calcium signal; antagonist).
`CNC(=O)c1ccc(-c2cnn3ccc(C(=O)N(C)c4ccc(Cl)c(C(=O)O)c4)cc23)cc1` gave a pIC50 of < 4.52 (Thromboxane A2 receptor (TBXA2R, Homo sapiens, UniProt P21731); cell-free assay).
`CCn1cnc2c([C@@](O)(CC)c3ccc(C(F)(F)F)nc3)n(C)nc2c1=O` has a pIC50 of 7.25 (PFF0160c; enzyme activity; inhibitor).
`Cc1nc(Nc2ccc(CC(=O)O)cc2)nc(Nc2ccc(F)c(C(F)(F)F)c2)c1C` has a pIC50 of ~5.82 (cGMP-specific 3',5'-cyclic phosphodiesterase (PDE5A, Homo sapiens, UniProt O76074); enzyme activity; inhibitor; FP).
`COc1ccc(COCCN(C)C(C)Cc2ccc(O)cc2)cc1` (stereo not shown) gave a pIC50 of 4.77 (HTR2A; calcium signal; antagonist).
`Cn1nc2c(=O)n(C3CC3)cnc2c1[C@](O)(c1ccc(C(F)(F)F)c(C#N)c1)C(F)(F)F` has a pIC50 of 7.90 (PFF0160c; enzyme activity; inhibitor).
